According to paper PMC2745912 (The Journal of neuroscience : the official journal of the …, 2009):

Key:
Abcg2 [1] = target: T1, Abcg2 (Mus musculus, UniProt Q7TMS5); format: in vivo
T1 sequence (Q7TMS5 1-657): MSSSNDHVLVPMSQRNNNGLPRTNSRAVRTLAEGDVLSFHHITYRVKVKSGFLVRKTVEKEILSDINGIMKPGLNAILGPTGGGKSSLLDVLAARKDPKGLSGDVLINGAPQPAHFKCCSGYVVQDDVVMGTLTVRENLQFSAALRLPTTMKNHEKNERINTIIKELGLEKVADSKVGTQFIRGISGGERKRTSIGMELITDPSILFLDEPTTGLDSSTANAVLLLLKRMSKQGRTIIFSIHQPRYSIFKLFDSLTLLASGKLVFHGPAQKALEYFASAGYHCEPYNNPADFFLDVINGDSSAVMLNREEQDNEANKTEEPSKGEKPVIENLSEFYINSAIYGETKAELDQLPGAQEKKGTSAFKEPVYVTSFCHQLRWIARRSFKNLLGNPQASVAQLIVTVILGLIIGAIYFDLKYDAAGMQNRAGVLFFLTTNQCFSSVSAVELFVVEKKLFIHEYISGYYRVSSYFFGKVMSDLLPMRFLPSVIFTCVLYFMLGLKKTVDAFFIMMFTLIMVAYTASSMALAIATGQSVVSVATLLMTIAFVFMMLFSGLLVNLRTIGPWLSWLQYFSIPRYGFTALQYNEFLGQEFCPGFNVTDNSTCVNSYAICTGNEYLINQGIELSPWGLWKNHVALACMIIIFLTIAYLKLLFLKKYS
How it was run: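 Peptides were Cy5.5-labeled via NHS ester kit. Adult KO/wt pairs were matched for age, sex and weight and shaved under isoflurane. Pairs received equal labeled peptide (65 or 200 μg) by tail vein. Heads were imaged live (1.5 mm resolution) at 15 min and 2, 4, 6, 8 and/or 24 h. Brains were saline-perfused and scanned ex vivo (1 mm). Excitation: 670 nm pulsed laser diode, 80 MHz, 12 ps.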

hABCG2 = target: T2, hABCG2 (Homo sapiens, UniProt Q9UNQ0); format: cell-based; settings: empty vector-transfected HEK293; 5 μM Aβ1-40; Hoechst 33342; data not shown
T2 sequence (Q9UNQ0 1-655): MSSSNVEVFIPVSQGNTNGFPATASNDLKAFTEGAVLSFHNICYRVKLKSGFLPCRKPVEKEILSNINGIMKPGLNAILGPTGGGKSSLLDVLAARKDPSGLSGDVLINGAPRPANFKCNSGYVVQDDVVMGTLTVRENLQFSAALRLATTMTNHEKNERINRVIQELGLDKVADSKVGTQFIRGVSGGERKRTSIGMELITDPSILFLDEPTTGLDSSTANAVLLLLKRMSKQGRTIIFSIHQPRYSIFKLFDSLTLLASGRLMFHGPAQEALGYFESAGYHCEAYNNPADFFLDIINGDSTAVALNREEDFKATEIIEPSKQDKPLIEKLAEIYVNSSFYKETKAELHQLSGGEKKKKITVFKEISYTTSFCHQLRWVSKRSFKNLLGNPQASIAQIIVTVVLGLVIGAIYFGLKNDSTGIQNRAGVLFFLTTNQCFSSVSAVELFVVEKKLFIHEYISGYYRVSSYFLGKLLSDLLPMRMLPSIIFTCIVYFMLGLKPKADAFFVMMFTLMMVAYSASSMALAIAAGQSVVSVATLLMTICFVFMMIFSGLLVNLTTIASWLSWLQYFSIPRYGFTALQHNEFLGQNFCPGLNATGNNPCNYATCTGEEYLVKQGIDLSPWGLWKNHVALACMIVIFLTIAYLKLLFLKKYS

Abcg2 [2] = target: T1, Abcg2; format: in vivo; settings: after intravenous injection; brain sections stained with 6E10
How it was run: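 Mice received i.v. Cy5.5-labeled Aβ1–40 and underwent optical imaging, then saline perfusion. Brains were OCT-embedded and frozen-sectioned at 10 μm. Sections were immunostained with anti-Aβ 6E10 plus secondary antibody; control sections got secondary antibody only. Vessels were marked with fluorescein-labeled tomato lectin.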

ABCG2 expression in HBEC = experiment: ABCG2 expression in human brain endothelial cells; format: cell-based; settings: 50 units of either cytokine; data not shown

## Aβ1-40: Synthetic Aβ1-40 peptide purchased from Biopeptides Co., Inc
Abcg2 [1]; Abcg2 KO vs wt mice, i.v. injection of Cy5.5-labeled peptide
  more peptide transported into the brain in the absence of Abcg2: 20~37%
hABCG2
  effect of Aβ1-40 peptides on drug uptake in empty vector-transfected cells: did not significantly affect

## Cy5.5-labeled Aβ1-40: Synthetic Aβ1-40 labeled with fluorescent dye Cy5.5 using Cy5.5 Mono NHS ester kit
Abcg2 [1]; 65 μg/mouse i.v., two pairs of mice, data not shown
  brain fluorescence concentration, Abcg2 KO vs wt animals: comparatively higher
Abcg2 [2]
  Aβ immunofluorescence in brains of Abcg2 KO mice compared to wt mice: strongly enhanced

## IL-1β: pro-inflammatory cytokine
ABCG2 expression in HBEC
  ABCG2 expression in HBEC after cytokine: no changes in ABCG2 expression

## TNF-α
ABCG2 expression in HBEC
  ABCG2 expression in HBEC after cytokine: no changes in ABCG2 expression
